Activity calls are given as the source filed them.
Assays:
[1] = Ratio of LD50 for Swiss mice (Mus musculus) to ED50 for Plasmodium vinckei petteri infected mice (Mus musculus); format: functional
Summary of the method: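 Therapeutic index: LD50 (healthy Swiss mice, observed 60 days) divided by ED50 from the 4-day P. vinckei petteri suppressive test.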

[2] = tested on: Plasmodium yoelii nigeriensis; assay: Antimalarial activity against Plasmodium yoelii nigeriensis infected subcutaneously dosed mice (Mus musculus); format: functional; conditions: for ED50 / ED90: Plasmodium yoelii, sc
Summary of the method: (§1)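 Four-day suppressive test with P. yoelii nigeriensis: infected mice given drug once daily for four consecutive days p.o. or s.c. (DMSO vehicle, chloroquine in 0.9% NaCl). Parasitemia compared with untreated controls. Cure was defined as no parasites detected after 60 days, with CD50 taken as the dose curing 50% of mice.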

[3] = Cytotoxicity against human HCT cells assessed as [3H]thymidine incorporation; format: cell-based
Summary of the method: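 HCT human colorectal tumour cells grown with 10% fetal calf serum and harvested with 0.05% trypsin-EDTA. Plated at 15 × 10^3 cells/well with drug dilutions.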

Plasmodium falciparum [4] = assay: Antimalarial activity against chloroquine-resistant Plasmodium falciparum FcB1; format: functional, organism-based
Summary of the method: (§2)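 Asexual P. falciparum grown in culture at 37°C under 5% CO2 and exposed to drug dilutions for 48 h. Growth inhibition measured by radioactive micromethod. IC50 read graphically from concentration vs % growth inhibition; mean of at least three independent experiments.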

Mus musculus [5] = assay: Toxicity against Plasmodium vinckei petteri infected mice (Mus musculus) at 25 mg/kg, intraperitoneally after 4 days; format: organism-based; parameters: dose 25 mg/kg, route intraperitoneal; conditions: in vivo, ip, 96 h
Summary of the method: (§3)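 Subacute toxicity: P. vinckei petteri-infected mice dosed on four consecutive days (day 0–3) at 10, 25 or 50 mg/kg/day p.o., i.p. or s.c. Five mice per dose and route.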

Plasmodium falciparum [6] = assay: Antimalarial activity against chloroquine-resistant Plasmodium falciparum FcM29; format: functional, organism-based; summary of the method: as §2
[7] = tested on: Plasmodium vinckei petteri; assay: Antimalarial activity against Plasmodium vinckei petteri infected subcutaneously dosed Swiss Albino mice (Mus musculus); format: functional; conditions: for ED50 / ED90: Plasmodium vinckei, sc
Summary of the method: (§4)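 Four-day suppressive test: groups of five female Swiss albino mice infected i.p. on day 0 with 2 × 10^7 parasitized red cells, then dosed once daily for 4 days (i.p., p.o. or s.c.; DMSO vehicle, chloroquine in 0.9% NaCl). Parasitemia read on day 4 vs untreated controls; ED50/ED90 as % growth inhibition; CD50/CD90 = cure (no parasites at 60 days).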

[8] = tested on: Plasmodium vinckei petteri; assay: Antimalarial activity against Plasmodium vinckei petteri infected orally dosed Swiss Albino mice (Mus musculus); format: functional; conditions: for ED50 / ED90: Plasmodium vinckei, po; summary of the method: as §4
Mus musculus [9] = assay: Toxicity against Plasmodium vinckei petteri infected mice (Mus musculus) at 50 mg/kg, perorally after 4 days; format: organism-based; parameters: dose 50 mg/kg, route oral; conditions: in vivo, po, 96 h; summary of the method: as §3
Mus musculus [10] = assay: Toxicity against intraperitoneally dosed Swiss mouse; format: organism-based; conditions: in vivo, ip
Summary of the method: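 Acute toxicity: noninfected Swiss mice (two to five per dose) given a single i.p. injection. LD50 is the dose killing 50% of mice within 60 days.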

[11] = tested on: Plasmodium vinckei petteri; assay: Antimalarial activity against Plasmodium vinckei petteri infected intraperitoneally dosed Swiss Albino mice (Mus musculus); format: functional; conditions: for ED50 / ED90: Plasmodium vinckei, ip; for ED50: read-out: ED50; for ED90: read-out: ED90; summary of the method: as §4
Plasmodium falciparum [12] = assay: Antimalarial activity against chloroquine-sensitive Plasmodium falciparum F32; format: functional, organism-based; summary of the method: as §2
[13] = tested on: Plasmodium vinckei petteri; assay: Antimalarial activity against Plasmodium vinckei petteri infected mice (Mus musculus) at 13 mg/kg/day, peroral administered 4 days after infection for 4 days; format: functional, organism-based
Summary of the method: (§5)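 Established-infection test: mice infected with 10^6 P. vinckei petteri on day 0 and left untreated until day 4. Then dosed p.o. by gavage once daily in DMSO for 4 days (days 4–7). Thin blood smears taken daily before and after treatment, with follow-up for recrudescence to 60 days.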

Mus musculus [14] = assay: Mortality rate in Plasmodium vinckei petteri infected mice (Mus musculus) at 50 mg/kg, subcutaneously; format: functional, organism-based; parameters: dose 50 mg/kg; summary of the method: as §3
[15] = tested on: Plasmodium yoelii nigeriensis; assay: Antimalarial activity against Plasmodium yoelii nigeriensis infected mice (Mus musculus) by oral dose; format: functional; conditions: for ED50 / ED90: Plasmodium yoelii, po; summary of the method: as §1
[16] = tested on: Plasmodium vinckei petteri; assay: Antimalarial activity against Plasmodium vinckei petteri infected mice (Mus musculus) at 5 mg/kg/day, peroral administered 4 days after infection for 4 days; format: functional, organism-based; summary of the method: as §5
Plasmodium falciparum [17] = assay: Growth inhibition after 6 hrs in chloroquine-resistant Plasmodium falciparum FcB1; format: functional, organism-based; conditions: FcB1, 6 h
Summary of the method: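 Plasmion-synchronized FcB1 parasites plated at ring stage and exposed to drug during successive 6-h windows of the erythrocytic cycle (one plate per period). Artemisinin tested at 7, 14, 28 nM; chloroquine at 120, 163, 232 nM; trioxaquine at 11.5, 23, 46 nM. Dilutions prepared daily.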

[18] = Ratio of IC50 for HCT cells to IC50 for Plasmodium falciparum; format: functional
Plasmodium falciparum [19] = assay: Antimalarial activity against chloroquine-sensitive Plasmodium falciparum Nigeria; format: functional, organism-based, Nigerian; summary of the method: as §2
Mus musculus [20] = assay: Toxicity against Swiss mouse at 400 mg/kg, po after 4 days; format: organism-based; parameters: dose 400 mg/kg, route oral; conditions: in vivo, 96 h
Summary of the method: (§6)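 Healthy Swiss mice given 100, 200 or 400 mg/kg/day p.o. by gavage for four consecutive days; two to four mice per dose, two experiments. One mouse killed per dose on days 5, 30 and 60. Organs examined against NaCl- or DMSO-treated controls, with H&E sections of stomach.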

Mus musculus [21] = assay: Toxicity against Swiss mouse at 100 mg/kg, po after 4 days; format: organism-based; parameters: dose 100 mg/kg, route oral; conditions: in vivo, 96 h; summary of the method: as §6
Mus musculus [22] = assay: Toxicity against Swiss mouse at 200 mg/kg, po after 4 days; format: organism-based; parameters: dose 200 mg/kg, route oral; conditions: in vivo, 96 h; summary of the method: as §6
Plasmodium falciparum [23] = assay: Antimalarial activity against chloroquine-resistant Plasmodium falciparum W2 asexual […]; format: functional, organism-based
Plasmodium falciparum [24] = assay: Antimalarial activity against chloroquine-resistant Plasmodium falciparum W2 gametocytes (stage 4 & 5); format: functional, organism-based
Summary of the method: (§7)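 W2 gametocyte cultures treated with 50 mM N-acetyl-D-glucosamine for 3 or 5 days to remove asexual forms. Young (7-day) or old (13-day) cultures exposed to drug dilutions for 48 h. Giemsa thin films made and gametocytes counted per 6,000–10,000 erythrocytes. Mean of three independent experiments.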

Plasmodium falciparum [25] = assay: Antimalarial activity against chloroquine-resistant Plasmodium falciparum W2 gametocytes (stage 2 & 3); format: functional, organism-based; summary of the method: as §7

Compound: CC(C)C1=C[C@H]2OC3(CCC(NCCNc4ccnc5cc(Cl)ccc45)CC3)OO[C@@]2(C)CC1 (stereo in doubt; form 5)
- Ratio LD50/ED50 [1]: 23

Compound: CCN(CC)CCCC(C)Nc1ccnc2cc(Cl)ccc12 (stereo not drawn) [CHLOROQUINE]
- CD50 [2]: 3 mg/kg/day
- CD90 [2]: 5 mg/kg/day
- ED50 [2]: 3 mg/kg/day
- ED90 [2]: 5 mg/kg/day
- IC50 [3]: 50000 nM

Compound: CC(C)C1=C[C@H]2OC3(CCC(NCCNc4ccnc5cc(Cl)ccc45)CC3)OO[C@@]2(C)CC1.O=[N+]([O-])O (stereo partly drawn)
- IC50 (Plasmodium falciparum [4]): 21 nM
- Activity (Mus musculus [5]): Non-toxic
- IC50 (Plasmodium falciparum [6]): 16 nM
- CD50 [7]: 3 mg/kg/day
- CD90 [7]: 8 mg/kg/day
- ED50 [7]: 2 mg/kg/day
- ED90 [7]: 6 mg/kg/day
- CD50 [8]: 24 mg/kg/day
- CD90 [8]: 46 mg/kg/day
- ED50 [8]: 16 mg/kg/day
- ED90 [8]: 34 mg/kg/day
- Activity (Mus musculus [9]): Non-toxic
- LD50 (Mus musculus [10]): 70 mg/kg/day
- CD50 [11]: 3 mg/kg/day
- CD90 [11]: 9 mg/kg/day
- ED50 [11]: 0.7 mg/kg/day
- ED90 [11]: 8 mg/kg/day
- IC50 (Plasmodium falciparum [12]): 25 nM

Compound: CC(C)C1=C[C@H]2OC3(CCC(NCCNc4ccnc5cc(Cl)ccc45)CC3)OO[C@@]2(C)CC1 (stereo partly drawn) [listing 1 of 2 here]
- Activity [13]: Active
- Ratio LD50/ED50 [1]: 100
- Activity (Mus musculus [14]): inactive

Compound: C[C@@H]1CC[C@H]2[C@@H](C)C(=O)O[C@@H]3O[C@@]4(C)CC[C@@H]1[C@]32OO4 [ARTEMISININ]
- CD50 [15]: 75 mg/kg/day
- CD90 [15]: >100 mg/kg/day
- ED50 [15]: 16 mg/kg/day
- ED90 [15]: 27 mg/kg/day
- IC50 (Plasmodium falciparum [4]; Plasmodium falciparum, FcB1): 5 nM
- Activity [16]: Active
- IC50 (Plasmodium falciparum [6]; Plasmodium falciparum, FcM29): 8 nM
- CD50 [7]: >10 mg/kg/day
- CD90 [7]: >10 mg/kg/day
- ED50 [7]: 3.2 mg/kg/day
- ED90 [7]: 8 mg/kg/day
- CD50 [8]: >25 mg/kg/day
- CD90 [8]: >25 mg/kg/day
- ED50 [8]: 17 mg/kg/day
- ED90 [8]: 30 mg/kg/day
- IC50 (Plasmodium falciparum [17]): 15 nM
- CD50 [2]: 7 mg/kg/day
- CD90 [2]: 23 mg/kg/day
- ED50 [2]: 5 mg/kg/day
- ED90 [2]: 23 mg/kg/day
- IC50 [3]: > 35000 nM
- ED50 [11]: 4 mg/kg/day
- ED90 [11]: > 5 mg/kg/day
- IC50 (Plasmodium falciparum [12]; Plasmodium falciparum, F32): 6 nM
- Ratio IC50 [18]: 4370

Compound: CC(C)C1=C[C@H]2OC3(CCC(NCCNc4ccnc5cc(Cl)ccc45)CC3)OO[C@@]2(C)CC1 (stereo in doubt; form 6) [TRIOXAQUINE 3]
- IC50 (Plasmodium falciparum [4]): 26 nM
- IC50 (Plasmodium falciparum [6]): 18 nM
- IC50 (Plasmodium falciparum [19]): 18 nM
- IC50 (Plasmodium falciparum [12]): 18 nM

Compound: CC(C)C1=C[C@H]2OC3(CCC(NCCNc4ccnc5cc(Cl)ccc45)CC3)OO[C@@]2(C)CC1 (stereo partly drawn) [listing 2 of 2 here]
- CD50 [7]: 5 mg/kg/day
- CD90 [7]: 8 mg/kg/day
- ED50 [7]: 1.5 mg/kg/day
- ED90 [7]: 9 mg/kg/day
- CD50 [8]: 12 mg/kg/day
- CD90 [8]: 24 mg/kg/day
- ED50 [8]: 4 mg/kg/day
- ED90 [8]: 9 mg/kg/day
- Activity (Mus musculus [20]): Non-toxic
- Activity (Mus musculus [21]): Non-toxic
- Activity (Mus musculus [22]): Non-toxic
- CD50 [11]: 5 mg/kg/day
- CD90 [11]: 8 mg/kg/day
- ED50 [11]: 0.7 mg/kg/day
- ED90 [11]: 8 mg/kg/day

Compound: CC(C)C1=C[C@H]2OC3(CCC(NCCNc4ccnc5cc(Cl)ccc45)CC3)OO[C@@]2(C)CC1.O=C(O)CC(O)(CC(=O)O)C(=O)O (stereo in doubt; form 5)
- CD50 [15]: 22 mg/kg/day
- CD90 [15]: 24 mg/kg/day
- ED50 [15]: 15 mg/kg/day
- ED90 [15]: 23 mg/kg/day
- IC50 (Plasmodium falciparum [23]): 28 nM
- IC50 (Plasmodium falciparum [24]): 67 nM
- IC50 (Plasmodium falciparum [4]): 5 nM
- CD50 [7]: >10 mg/kg/day
- CD90 [7]: >10 mg/kg/day
- ED50 [7]: 2.8 mg/kg/day
- ED90 [7]: 8 mg/kg/day
- IC50 (Plasmodium falciparum [19]): 23 nM
- CD50 [8]: >25 mg/kg/day
- CD90 [8]: >25 mg/kg/day
- ED50 [8]: 17 mg/kg/day
- ED90 [8]: 23 mg/kg/day
- IC50 (Plasmodium falciparum [25]): 69 nM
- IC50 (Plasmodium falciparum [17]): 18 nM
- CD50 [2]: 3 mg/kg/day
- CD90 [2]: 12 mg/kg/day
- ED50 [2]: 2 mg/kg/day
- ED90 [2]: 5 mg/kg/day
- LD50 (Mus musculus [10]): 70 mg/kg/day
- IC50 [3]: 3000 nM
- CD50 [11]: 12 mg/kg/day
- CD90 [11]: >20 mg/kg/day
- Ratio IC50 [18]: 130
